The text below walks through data of ChEMBL document CHEMBL5325402, “Exploration of novel hexahydropyrrolo[1,2-e]imidazol-1-one derivatives as antiviral agents against ZIKV and USUV” (Eur J Med Chem, 2023).

≈ marks a conversion by molar mass, not a printed value. Where “and” joins values, the source holds several entries; their conditions need not be identical. Equal entries are not always repeated. Calls of active or inactive are those of the source. The rule behind the calls is not given here.

Data set [1] relates to Usutu virus. Put plainly: Antiviral activity against USUV 3345 isolate Arb276 infected in African green monkey Vero cells assessed as reduction in viral replication pretreated with virus for 1 hr followed by infection of cells with compound treated-virus for 20 hrs by focus reduction assay. It counts as functional, organism-based.
Data set [2] relates to Zika virus. Put plainly: Antiviral activity against ZIKV MR766 infected in African green monkey Vero cells assessed as reduction in viral replication pretreated with virus for 1 hr followed by infection of cells with compound treated-virus for 30 hrs by focus reduction assay. It counts as functional, organism-based.
A short description of data set [3]: Cytotoxicity against African green monkey Vero cells infected with USUV 3345 isolate Arb276 pretreated with virus for 1 hr followed by infection of cells with compound treated-virus for 20 hrs by MTS assay. It counts as toxicity, cell-based. Conditions: chlorocebus sabaeus. The method in brief: (§1)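 MTS viability assay. Cells were treated under the same conditions as the antiviral assays. Absorbance was expressed as % of medium-only cells, and CC50 was derived from the curve. Seeding densities were 1.2 × 10^4/well for Vero, 1.3 × 10^4/well for A549 and 1.6 × 10^4/well for Huh7. DMEM with 2% FBS.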
On the technique in general: Tetrazolium dyes change colour on reduction, which living cells bring about.

Data set [4] can be described thus: Cytotoxicity against African green monkey Vero cells infected with ZIKV MR766 pretreated with virus for 1 hr followed by infection of cells with compound treated-virus for 30 hrs by MTS assay. It counts as toxicity, cell-based. The note with it: chlorocebus sabaeus. The method in brief:
as §1

Data set [5] can be described thus: Selectivity index, ratio of CC50 for African green monkey Vero cells infected with ZIKV MR766 to EC50 for ZIKV MR766 infected in African green monkey Vero cells. It counts as toxicity, cell-based. The note with it: read-out: Ratio CC50/EC50.
A short description of data set [6]: Selectivity index, ratio of CC50 for African green monkey Vero cells infected with USUV 3345 isolate Arb276 to EC50 for USUV 3345 isolate Arb276 infected in African green monkey Vero cells. It counts as toxicity, cell-based. Conditions: read-out: Ratio CC50/EC50.
The test system of data set [7] is Zika virus. Put plainly: Antiviral activity against ZIKV HPF2013 infected in African green monkey Vero cells assessed as reduction in viral replication pretreated with virus for 1 hr followed by infection of cells with compound treated-virus for 30 hrs by focus reduction assay. It counts as functional, organism-based.
Data set [8] can be described thus: Cytotoxicity against African green monkey Vero cells infected with ZIKV HPF2013 pretreated with virus for 1 hr followed by infection of cells with compound treated-virus for 30 hrs by MTS assay. It counts as toxicity, cell-based. The note with it: chlorocebus sabaeus. The method in brief:
as §1

The nature of data set [9]: Selectivity index, ratio of CC50 for African green monkey Vero cells infected with ZIKV HPF2013 to EC50 for ZIKV HPF2013 infected in African green monkey Vero cells. It counts as toxicity, cell-based. Conditions: read-out: Ratio CC50/EC50.
The subject of data set [10] is Zika virus. Put plainly: Antiviral activity against ZIKV MR766 infected in African green monkey Vero cells assessed as viral growth inhibition at 11 to 100 uM pretreated with virus for 1 hr followed by infection of cells with compound treated-virus for 30 hrs by focus reduction assay. Conditions: dose 11-100 µM, time 31.0 hrs. It counts as functional, organism-based. The method in brief:
(§2)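 Screening focus reduction assay. Vero cells were seeded 1.2 × 10^4/well. ZIKV MR766 or USUV (MOI 0.02) was preincubated 1 h at 37 °C with 100, 33 or 11 μM compound, then added to cells for 30 h (ZIKV) or 20 h (USUV). Cells were fixed in acetone-methanol and immunostained with anti-flavivirus E 4G2 plus a peroxidase secondary. Foci counted microscopically; % infection versus DMSO-matched untreated wells. Medium contained 2% FBS.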

In data set [11] the test system is Usutu virus. The experiment in a line: Antiviral activity against USUV 3345 isolate Arb276 infected in African green monkey Vero cells assessed as viral growth inhibition at 11 to 100 uM pretreated with virus for 1 hr followed by infection of cells with compound treated-virus for 20 hrs by focus reduction assay. It counts as functional, organism-based. Conditions: dose 11-100 µM, time 21.0 hrs. A digest of the protocol:
as §2

In data set [12] the test system is Zika virus. The experiment in a line: Antiviral activity against ZIKV MR766 infected in African green monkey Vero cells assessed as viral growth inhibition at 33 uM pretreated with virus for 1 hr followed by infection of cells with compound treated-virus for 30 hrs by focus reduction assay relative to control. It counts as functional. The note with it: time 31 hrs. A digest of the protocol: (§3)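 Virus (MOI 0.02) preincubated with compound 1 h at 37 °C, then mixture put on Vero cells (1.2 × 10^4/well, seeded the day before) in DMEM with 2% FBS for 30 h (ZIKV) or 20 h (USUV) at 37 °C. Fixed in cold acetone-methanol, foci immunostained with anti-flavivirus E 4G2 antibody and counted. % infection is relative to DMSO-treated wells. Screen used 100, 33 and 11 μM.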

The test system of data set [13] is Usutu virus. Put plainly: Antiviral activity against USUV 3345 isolate Arb276 infected in African green monkey Vero cells assessed as viral growth inhibition at 33 uM pretreated with virus for 1 hr followed by infection of cells with compound treated-virus for 20 hrs by focus reduction assay relative to control. It counts as functional. The note with it: Usutu virus, 3345, Vero, time 21 hrs. The method in brief:
as §3

The subject of data set [14] is Usutu virus. The experiment in a line: Antiviral activity against USUV 3345 isolate Arb276 infected in human A549 cells assessed as reduction in viral replication pretreated with virus for 1 hr followed by infection of cells with compound treated-virus for 20 hrs by focus reduction assay. The note with it: Usutu virus, 3345, A549. It counts as functional, organism-based. The method in brief: (§4)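 Dose-response: serial dilutions (100 to 0.13 μM) preincubated 1 h at 37 °C with virus (MOI 0.02), then added to cells for 20 h (USUV) or 30 h (ZIKV) in 2% FBS DMEM. Cells per well: Vero 1.2 × 10^4, A549 1.3 × 10^4, Huh7 1.6 × 10^4. Foci immunostained and counted. EC50/EC90 fitted by variable-slope sigmoidal curve, mean of three independent experiments.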

Data set [15] deals with Zika virus. The experiment in a line: Antiviral activity against ZIKV MR766 infected in human A549 cells assessed as reduction in viral replication pretreated with virus for 1 hr followed by infection of cells with compound treated-virus for 30 hrs by focus reduction assay. It counts as functional, organism-based. The method in brief: as §4
Data set [16] concerns Usutu virus. Put plainly: Antiviral activity against USUV 3345 isolate Arb276 infected in human Huh-7 cells assessed as reduction in viral replication pretreated with virus for 1 hr followed by infection of cells with compound treated-virus for 20 hrs by focus reduction assay. It counts as functional, organism-based. Conditions: Usutu virus, 3345, Huh-7. The method in brief:
as §4

In data set [17] the test system is Zika virus. The experiment in a line: Antiviral activity against ZIKV MR766 infected in human Huh-7 cells assessed as reduction in viral replication pretreated with virus for 1 hr followed by infection of cells with compound treated-virus for 30 hrs by focus reduction assay. It counts as functional, organism-based. The method in brief:
as §4

The nature of data set [18]: Cytotoxicity against human A549 cells infected with USUV 3345 isolate Arb276 pretreated with virus for 1 hr followed by infection of cells with compound treated-virus for 20 hrs by MTS assay. It counts as toxicity, cell-based. The method in brief:
as §1

Data set [19] can be described thus: Cytotoxicity against human A549 cells infected with ZIKV MR766 pretreated with virus for 1 hr followed by infection of cells with compound treated-virus for 30 hrs by MTS assay. It counts as toxicity, cell-based. A digest of the protocol:
as §1

Data set [20] is described as follows: Cytotoxicity against human Huh-7 cells infected with USUV 3345 isolate Arb276 pretreated with virus for 1 hr followed by infection of cells with compound treated-virus for 20 hrs by MTS assay. It counts as toxicity, cell-based. A digest of the protocol:
as §1

Data set [21] in a line: Cytotoxicity against human Huh-7 cells infected with ZIKV MR766 pretreated with virus for 1 hr followed by infection of cells with compound treated-virus for 30 hrs by MTS assay. It counts as toxicity, cell-based. The method in brief: as §1
Data set [22] is described as follows: Solubility in i-propanol at 25 degreeC. It counts as physicochemical.
Data set [23] is described as follows: Solubility in DMSO at 25 degreeC. It counts as physicochemical.
The nature of data set [24]: Aqueous solubility in deionized water containing 1.38% DMSO. It counts as physicochemical.

For the compound `C=C1/C(=C\C=C2/CCC[C@]3(C)[C@@H]([C@H](C)/C=C/C=C/C(O)(CC)CC)CC[C@@H]23)C[C@@H](O)C[C@@H]1O` [SEOCALCITOL], the EC50 (in general, the midpoint of the concentration-response curve) is 2.13 µM and 9.94 µM in the data set on Usutu virus [1] (vero); 7.51 µM in the data set with Zika virus [2]; 2830 nM with Zika virus [7]. Moreover, the CC50 (usually the concentration that lowers cell viability or growth by half) at 21 h in data set [3] stood at 11.9 µM. For the same compound, the 50% cytotoxic concentration (CC50) at 31 h in [4] and in [8] was 11 µM each time. For the same compound, the selectivity ratio in [5] is 1.5; in data set [6], 6; in data set [9], 3.9.

With `O=C1[C@@H]2CCCN2[C@@H](c2ccco2)N1Nc1ccc([N+](=O)[O-])cc1`, the outcome in the data set with Zika virus [10] and in the data set on Usutu virus [11] was inactive.

As to `O=C1[C@@H]2CCCN2[C@@H](c2ccco2)N1Nc1ccccc1`, the inhibition at 33 µM in the data set with Zika virus [12] and with Usutu virus [13] was less than 50% in each case.

For the compound `COc1cc([C@H]2N(Nc3ccc([N+](=O)[O-])cc3)C(=O)[C@@H]3CCCN32)ccc1O`, the outcome with Zika virus [10] and in the data set with Usutu virus [11] was inactive.

`CCN(CC)CCCC(C)Nc1ccnc2cc(Cl)ccc12` (stereo unspecified) [CHLOROQUINE]: the EC50 in the data set with Usutu virus [1] (Usutu virus, 3345, Vero) was 8.3 µM; in the data set on Zika virus [2], 1.53 µM; in the data set with Usutu virus [14], 4.24 µM; in the data set with Zika virus [15], 5.99 µM; in the data set with Usutu virus [16], 4.82 µM; in the data set on Zika virus [17] (MR766, Huh-7), 950 nM. For the same compound, the 90% effect concentration (EC90) (commonly the concentration needed for an effect of 90%) with Usutu virus [1] (Usutu virus, 3345, Vero, time 21 hrs) stood at 28.2 µM; in the data set on Zika virus [2] (time 31 hrs), 5.77 µM; with Usutu virus [14] (time 21 hrs) it was 60.1 µM; in the data set on Zika virus [15] (time 31 hrs) it was 50.3 µM; in the data set on Usutu virus [16] (time 21 hrs) it was 11.8 µM; with Zika virus [17] (MR766, Huh-7, time 31 hrs), 2360 nM. Also, the half-maximal cytotoxic concentration (CC50) at 21 h in [3] was found to be 115 µM; in data set [18], 144 µM; in data set [20], 75.5 µM. The CC50 at 31 h in data set [4] is 136 µM; in data set [19], 80.5 µM; in [21] it was 58.5 µM.

Regarding `O=C1[C@@H]2CCCN2[C@@H](Cc2ccc(O)c(O)c2)N1c1ccc([N+](=O)[O-])cc1`, the result in the data set on Zika virus [10] and with Usutu virus [11] was inactive.

With `O=C1[C@@H]2CCCN2[C@@H](c2cccc(O)c2)N1c1ccc([N+](=O)[O-])cc1`, the result in the data set on Zika virus [10] and in the data set on Usutu virus [11] was inactive.

`COc1cc(C[C@H]2N(c3ccc([N+](=O)[O-])cc3)C(=O)[C@@H]3CCCN32)ccc1O`: the outcome in the data set on Zika virus [10] and with Usutu virus [11] was inactive.

Turning to `COc1cc([C@H]2N(c3ccc([N+](=O)[O-])cc3)C(=O)[C@@H]3CCCN32)ccc1O`, the solubility (as a rule, the dissolved amount per volume that the medium holds) is 1170 µg/mL (≈ 3.17 mM) in [22], 37.5 mg/mL (≈ 102 mM) in [23] and 518 µg/mL (≈ 1.4 mM) in data set [24].

For the compound `O=C1[C@@H]2CCCN2[C@@H](Cc2ccc(O)cc2)N1c1ccc([N+](=O)[O-])cc1`, the result in the data set on Zika virus [10] and in the data set with Usutu virus [11] was inactive.

Turning to `COc1ccc([C@H]2N(c3ccc([N+](=O)[O-])cc3)C(=O)[C@@H]3CCCN32)cc1OC`, the outcome in the data set with Zika virus [10] and in the data set with Usutu virus [11] was inactive.

In the case of `COc1ccc([C@H]2N(c3ccc([N+](=O)[O-])cc3)C(=O)[C@@H]3CCCN32)cc1O`, the result with Zika virus [10] and in the data set with Usutu virus [11] was inactive.

As to `COc1ccc(C[C@H]2N(c3ccc([N+](=O)[O-])cc3)C(=O)[C@@H]3CCCN32)cc1O`, the outcome with Zika virus [10] and in the data set on Usutu virus [11] was inactive.

As to `O=C1[C@@H]2CCCN2[C@@H](c2ccc(O)c(O)c2)N1c1ccc([N+](=O)[O-])cc1`, the result with Zika virus [10] and in the data set on Usutu virus [11] was inactive.

`COc1cc([C@H]2N(Nc3ccccc3)C(=O)[C@@H]3CCCN32)ccc1O`: the inhibition at 33 µM with Zika virus [12] and in the data set with Usutu virus [13] was less than 50% throughout.

Consider `COc1ccc(C[C@H]2N(Nc3ccc([N+](=O)[O-])cc3)C(=O)[C@@H]3CCCN32)cc1OC`, for which the result with Zika virus [10] and in the data set with Usutu virus [11] was inactive.
